For orientation: CL/F means the apparent clearance, not corrected for the fraction that reaches the circulation. As a reminder, the bioavailability is the share of a dose that reaches the circulation, judged against a reference dose that is usually intravenous. The term AUC denotes concentration integrated over time. What is called Cmax is the maximum level reached in the sampled fluid or tissue. The term clearance denotes the volume of plasma or blood freed of the substance per unit of time. Read a low clearance as a low capacity for elimination.

Data set [1] can be described thus: Plasma protein binding in human by equilibrium dialysis method. It is filed as ADME, cell-free. Particulars: read-out: PPB (converted).
The nature of data set [2]: Plasma protein binding in chimeric mouse transplanted with rat hepatocytes by equilibrium dialysis method. Conditions: read-out: PPB (converted). Format: ADME, cell-free, Hepatocyte. The gist of the method:
(§1)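 Compound at 1 µg/mL incubated in plasma of h-PXB or r-PXB mice; bound fraction determined by equilibrium dialysis.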
In general terms: In equilibrium dialysis only unbound substance equilibrates across the membrane.

Data set [3] in a line: Plasma protein binding in chimeric mouse transplanted with human hepatocytes by equilibrium dialysis method. Format: ADME, cell-free, Hepatocyte. Conditions: read-out: PPB (converted). Put shortly: as §1
Data set [4] is described as follows: Clearance in rat at 3.2 mg/kg, po. Particulars: in vivo. Format: ADME, organism-based. Also on record: dose 3.2 mg/kg, route oral.
Data set [5] is described as follows: Oral bioavailability in rat at 3.2 mg/kg. It is filed as ADME, organism-based. Conditions: in vivo.
The nature of data set [6]: AUC in rat at 3.2 mg/kg, po. It is filed as ADME, organism-based. Further details: dose 3.2 mg/kg, route oral. Particulars: plasma.
The nature of data set [7]: Oral bioavailability in chimeric mouse transplanted with rat hepatocytes at 3 mg/kg. Format: ADME, organism-based, Hepatocyte.
A short description of data set [8]: Cmax in rat at 3.2 mg/kg, po. Format: ADME, organism-based. Further details: dose 3.2 mg/kg, route oral. Conditions: in vivo.
Data set [9] is described as follows: Clearance in chimeric mouse transplanted with rat hepatocytes at 3 mg/kg, po. Format: ADME, organism-based, Hepatocyte. Also on record: dose 3 mg/kg, route oral. Put shortly:
(§2)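 Single 3 mg/kg oral dose of compound in 50% PEG400 with equimolar HCl in saline to h-PXB or r-PXB mice (n=3~4). Orbital-vein blood (heparinized) taken over 0–6 hr; plasma stored at -30°C and assayed by LC/MS/MS. Non-compartmental analysis: Cmax from observed values, AUC by trapezoidal rule extrapolated to infinity, CLoral = Dose/AUCpo.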

The nature of data set [10]: Cmax in chimeric mouse transplanted with rat hepatocytes at 3 mg/kg, po. Also on record: dose 3 mg/kg, route oral. It is filed as ADME, organism-based, Hepatocyte. The gist of the method: as §2
Data set [11] in a line: AUC in chimeric mouse transplanted with rat hepatocytes at 3 mg/kg, po. Further details: dose 3 mg/kg, route oral. Format: ADME, organism-based, Hepatocyte. The gist of the method: as §2
A short description of data set [12]: AUC in human at 10 mg, po. Format: ADME, organism-based. Particulars: plasma.
Data set [13] in a line: Clearance in human at 10 mg, po. It is filed as ADME, organism-based. Conditions: in vivo.
The nature of data set [14]: Cmax in human at 10 mg, po. Format: ADME, organism-based. Also on record: dose 10 mg, route oral. Conditions: in vivo.
Data set [15] is described as follows: Clearance in chimeric mouse transplanted with human hepatocytes at 3 mg/kg, po. Format: ADME, organism-based, Hepatocyte. Further details: dose 3 mg/kg, route oral. The gist of the method: as §2
Data set [16] in a line: Oral bioavailability in chimeric mouse transplanted with human hepatocytes at 3 mg/kg. Format: ADME, organism-based, Hepatocyte.
Data set [17] in a line: AUC in chimeric mouse transplanted with human hepatocytes at 3 mg/kg, po. It is filed as ADME, organism-based, Hepatocyte. Further details: dose 3 mg/kg, route oral. Put shortly:
as §2

A short description of data set [18]: Total clearance in rat at 3 mg/kg, iv. Format: ADME, organism-based. Also on record: dose 3 mg/kg, route intravenous. Particulars: in vivo.

The structures appear in SMILES notation.

Regarding `CC(C)n1nc(-c2cnc(N)nc2-c2ccccc2)ccc1=O`, the fraction unbound in data set [1] is 0.228; in [2], 0.233; in data set [3] it was 0.205. Moreover, the apparent clearance (CL/F) in data set [4] was found to be 29.8 mL/min/kg; in [9] it was 61.6 mL/min/kg; in [13] it was 1090 mL/min/kg; in [15] it was 234 mL/min/kg. The values for the bioavailability in data set [5], in data set [7] and in data set [16] were 34.6%, 52.6% and 29.4%, respectively. For the same compound, the AUC came out at 1790 ng·h/mL in data set [6], 811 ng·h/mL in data set [11], 2.19 ng·h/mL in [12] and 214 ng·h/mL in data set [17]. The Cmax stood at 544 ng/mL in data set [8], 856 ng/mL in data set [10] and 1.5 ng/mL in [14]. Further, in [18], the clearance was 10.8 mL/min/kg.

Values taken from ChEMBL document CHEMBL3526077, “Prediction of human metabolism of FK3453 by aldehyde oxidase using chimeric mice transplanted with human or rat hepatocytes” (Drug Metab Dispos, 2012).
